Experimental data from ChEMBL document CHEMBL3864187, “Discovery and Characterization of a Peptoid with Antifungal Activity against Cryptococcus neoformans” (ACS Med Chem Lett, 2016).
≈ marks a conversion by molar mass, not a printed value. Calls of active or inactive are those of the source. Where a SMILES comes first, the peptide text is derived from it. [ ]: non-standard residue; d: D form. NFurfurylGly = O=C(O)CNCc1ccco1; Gly(N(CH2)3NH2) = NCCCNCC(=O)O; Nphe = O=C(O)CNCc1ccccc1

Key:
[1] = Antifungal activity against Cryptococcus neoformans serotype A H99S assessed as inhibition of colony growth measured after 72 hrs by PrestoBlue staining based broth dilution method; type: functional; conditions: for MIC: Cryptococcus neoformans var. grubii H99S
In short: (§1)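 Standard broth dilution of the synthesized, HPLC-purified peptoid against C. neoformans in a triplicate-sample format with 72 h incubation; MIC is the lowest concentration that inhibits growth.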

[2] = Cytotoxicity against mouse NIH/3T3 cells measured after 48 hrs by MTT assay; type: toxicity, NIH3T3
In short: (§2)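 Cells were exposed to peptoid across 800 to 3.1 μg/mL. IC50 is defined as the concentration giving 50% growth inhibition. Cytotoxicity was also scored at 6.3 μg/mL within this range.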

Cryptococcus neoformans [3] = test: Antifungal activity against Cryptococcus neoformans serotype A clinical isolate B24 after 72 hrs by PrestoBlue staining based broth dilution method; type: functional; conditions: isolate B24, 72 h
In short: (§3)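 Standard broth dilution MIC assay run in triplicate samples with 72 h incubation. The MIC is the lowest concentration inhibiting growth. An IC50 (50% inhibitory concentration) is also derived from the same assay.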

[4] = Cytotoxicity against human HPL1A cells measured after 48 hrs by MTT assay; type: toxicity, cell-based; in short: as §2
[5] = Cytotoxicity against human erythrocytes assessed as hemolysis measured after 1 hr by spectrophotometric method; type: toxicity, cell-based; conditions: erythrocyte
In short: (§4)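 Human erythrocytes were exposed to peptoid across 800 to 3.1 μg/mL. HC10 is defined as the concentration lysing 10% of erythrocytes. Lysis was also scored at 6.3 μg/mL.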

[6] = Metabolic stability in human serum assessed as compound degradation at 0.1 mg/mL measured after 48 hrs by RP-HPLC analysis; type: ADME
[7] = Antifungal activity against Cryptococcus neoformans serotype D ATCC 24067 after 72 hrs by PrestoBlue staining based broth dilution method; type: functional, Cryptococcus deneoformans; in short: as §1
[8] = Cytotoxicity against human HepG2 cells at 6.3 ug/ml measured after 48 hrs by MTT assay; type: toxicity, cell-based; conditions: hepg2, 48 h; in short: as §2
Cryptococcus neoformans [9] = test: Fungicidal activity against Cryptococcus neoformans serotype A H99S at =>6.3 ug/mL measured after 72 hrs by broth dilution method; type: functional; conditions: Cryptococcus neoformans var. grubii H99S
In short: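 Broth MIC assay over a range of peptoid concentrations with 72 h incubation. Triplicate wells are pooled, washed with PBS to remove drug and spotted onto YPD agar. Fungicidal activity means no colony regrowth; recovery of colonies means fungistatic only.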

[10] = Cytotoxicity against human HepG2 cells measured after 48 hrs by MTT assay; type: toxicity, cell-based; in short: as §2
[11] = Selectivity index, ratio of IC50 for human HPL1A cells to MIC for Cryptococcus neoformans serotype A H99S
In short: (§5)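 Mammalian toxicity tested at 800 to 3.1 μg/mL. IC50 (50% growth inhibition) was measured in NIH/3T3, HepG2 and HPL1A cells, and HC10 (10% lysis) in human erythrocytes. Each value was divided by the broth-dilution MIC against H99S.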

[12] = Antifungal activity against Cryptococcus neoformans serotype D clinical isolate AD 12-27 after 72 hrs by PrestoBlue staining based broth dilution method; type: functional, Cryptococcus deneoformans; in short: as §3
[13] = Hemolytic activity against human erythrocytes at 6.3 ug/ml measured after 1 hr by spectrophotometric method; type: cell-based; conditions: erythrocyte; in short: as §4
[14] = Selectivity index, ratio of HC10 for human erythrocytes to MIC for Cryptococcus neoformans serotype A H99S; in short: as §5
[15] = Selectivity index, ratio of IC50 for mouse NIH/3T3 cells to MIC for Cryptococcus neoformans serotype A H99S; in short: as §5
Cryptococcus neoformans [16] = test: Antifungal activity against Cryptococcus neoformans serotype A clinical isolate B18 after 72 hrs by PrestoBlue staining based broth dilution method; type: functional; conditions: isolate B18, 72 h; in short: as §3
[17] = Cytotoxicity against human HPL1A cells at 6.3 ug/ml measured after 48 hrs by MTT assay; type: toxicity, cell-based; in short: as §2
[18] = Selectivity index, ratio of IC50 for human HepG2 cells to MIC for Cryptococcus neoformans serotype A H99S; in short: as §5
Mus musculus = species: Mus musculus; test: Cytotoxicity against mouse NIH/3T3 cells at 6.3 ug/ml measured after 48 hrs by MTT assay; type: toxicity, cell-based; conditions: nih3t3, 48 h; in short: as §2
[19] = Antifungal activity against Cryptococcus neoformans serotype D clinical isolate AD 12-30 after 72 hrs by PrestoBlue staining based broth dilution method; type: functional, Cryptococcus deneoformans; in short: as §3

## NCCCN(CC(=O)N(CC(=O)N(CC(N)=O)Cc1ccco1)Cc1ccccc1)C(=O)CN(Cc1ccccc1)C(=O)CNCc1ccccc1 (H-[Nphe][Nphe][Gly(N(CH2)3NH2)][Nphe][NFurfurylGly]-NH2)
[1]
  MIC: > 200 µg/mL

## CCCCCCCCCCCCCNCC(=O)N(CCCCN)CC(=O)N(CC(N)=O)Cc1ccco1
[2]
  IC50 at 48 h: 48.6 to 50.3 µg/mL (≈ 93.1 to 96.4 µM)
Cryptococcus neoformans [3]
  IC50: 10.7 µg/mL (≈ 20.5 µM)
  MIC: 12.5 µg/mL (≈ 24 µM)
[4]
  IC50 at 48 h: 36.3 µg/mL (≈ 69.6 µM)
[5]
  HC10: 68.7 µg/mL
[6]
  Stability: Stable
[7]
  IC50: 3.9 µg/mL (≈ 7.47 µM)
[7]; Cryptococcus deneoformans
  MIC: 6.3 µg/mL (≈ 12.1 µM)
[8]
  Activity: Non-Toxic
Cryptococcus neoformans [9]
  Activity: Active
[10]
  IC50 at 48 h: 43.6 to 56.2 µg/mL (≈ 83.6 to 108 µM)
[1]
  IC50: 0.68 µg/mL (≈ 1.3 µM)
  MIC: 6.3 µg/mL (≈ 12.1 µM)
[11]
  Selectivity Index: 6
[12]
  IC50: 4 µg/mL (≈ 7.67 µM)
[12]; Cryptococcus deneoformans
  MIC: 25 µg/mL (≈ 47.9 µM)
[13]
  Activity: Non-Toxic
[14]
  Selectivity Index: 11
[15]
  Selectivity Index: 8
Cryptococcus neoformans [16]
  IC50: 12.2 µg/mL (≈ 23.4 µM)
  MIC: 25 µg/mL (≈ 47.9 µM)
[17]
  Activity: Non-Toxic
[18]
  Selectivity Index: 9
Mus musculus
  Activity: Non-Toxic
[19]
  IC50: 6.9 µg/mL (≈ 13.2 µM)
[19]; Cryptococcus deneoformans
  MIC: 25 µg/mL (≈ 47.9 µM)
